Source: ChEMBL document CHEMBL1127827, “In vivo inhibition of cathepsin B by peptidyl (acyloxy)methyl ketones” (J Med Chem, 1994)

Key:
Cathepsin B (Bos taurus) = Cathepsin B (Bos taurus) (UniProt P07688); experiment: Rate of cathepsin B inactivation in vitro in bovine spleen; type: tissue-based
Method in brief: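 Purified bovine spleen cathepsin B; continuous fluorometric assay in 0.1 M potassium phosphate, 1.25 mM EDTA, 1 mM dithiothreitol, pH 6.0, 25 °C; second-order inactivation rate constant k/K (M-1 s-1) determined.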

Rattus norvegicus [1] = experiment: Percentage of control was measured on rat liver cathepsin B by a single oral dose of 50 mg/kg; type: functional
Method in brief: (§1)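 Rats dosed once by gavage with compound suspended in CMC; livers taken 4-5 h postdose, frozen, homogenized and centrifuged; supernatant cathepsin B activity read with Z-Arg-Arg-NMec at pH 6.0, 37 °C, 30 min, quenched with chloroacetate/acetate pH 4.3; specific activity given as % of vehicle control, two dilutions in triplicate, 4-5 animals per group.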

Rattus norvegicus [2] = experiment: Percentage of control was measured on rat liver cathepsin B by a single intraperitoneal dose.(dose =10 mg/kg); type: functional
Method in brief: (§2)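 Female Lewis rats, single intraperitoneal dose as CMC suspension; livers removed 4-5 h postdose, frozen homogenate supernatant assayed fluorimetrically with Z-Arg-Arg-NMec in 0.1 M KH2PO4 pH 6.0, 1 mM EDTA, 1 mM DTT, 37 °C 30 min; protein-normalized activity as % of CMC control; two dilutions in triplicate per animal, 4-5 animals per group.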

Rattus norvegicus [3] = experiment: Percentage of control was measured on rat liver cathepsin B by a single oral dose.(dose =50 mg/kg); type: functional; method in brief: as §1
Rattus norvegicus [4] = experiment: Percentage of control was measured on rat liver cathepsin B by a single intraperitoneal dose of 10 mg/kg; type: functional; method in brief: as §2
[5] = Half-life measured in in vitro Cathepsin B assay in human plasma; type: ADME, cell-free
Rattus norvegicus [6] = experiment: ED50 value was determined for rat heart at 20h postdose by subcutaneous administration; type: functional; details: sc
Method in brief: (§3)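 Female Lewis rats (150-200 g, usually four per group), single subcutaneous dose suspended in CMC; heart, liver or skeletal muscle harvested 20 h postdose, frozen in liquid nitrogen, homogenized, clarified at 15000g. Cathepsin B measured as Z-Arg-Arg-NMec (20 μM solution) hydrolysis, pH 6.0, 37 °C 30 min, fluorescence ex 340/em 460; specific activity as % of vehicle control; ED50 from dose-response.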

Rattus norvegicus [7] = experiment: ED50 value was determined for rat liver at 20h postdose by subcutaneous administration; type: functional; details: sc; method in brief: as §3
Rattus norvegicus [8] = experiment: ED50 value was determined for rat skeletal muscle at 20h postdose by subcutaneous administration; type: functional; details: Muscle tissue, sc; method in brief: as §3
[9] = Half-life measured in rat plasma
Rattus norvegicus [10] = experiment: Percent inhibition was measured on rat liver cathepsin B by a single subcutaneous dose of 20 mg/kg
Rattus norvegicus [11] = experiment: Percent inhibition was measured on rat heart cathepsin B by a single subcutaneous dose of 20 mg/kg
Rattus norvegicus [12] = experiment: Percent inhibition was measured on rat spleen cathepsin B by a single subcutaneous dose of 20 mg/kg
Rattus norvegicus [13] = experiment: Percent inhibition was measured on rat pancreas cathepsin B by a single subcutaneous dose of 20 mg/kg
Rattus norvegicus [14] = experiment: Percent inhibition was measured on rat skeletal tissue cathepsin B by a single subcutaneous dose of 20 mg/kg
Rattus norvegicus [15] = experiment: Percentage of control was measured on rat liver cathepsin B by a single intraperitoneal dose.(dose =100 mg/kg); type: functional; method in brief: as §2
Rattus norvegicus [16] = experiment: Percentage of control was measured on rat liver cathepsin B by a single oral dose.(dose =100 mg/kg); type: functional; method in brief: as §1

| SMILES | k/K (Cathepsin B (Bos taurus)) | Control (Rattus norvegicus [1]) | Control (Rattus norvegicus [3]) | other results |
| --- | --- | --- | --- | --- |
| Cc1cc(C)c(C(=O)OCC(=O)CNC(=O)[C@H](Cc2ccccc2)NC(=O)CCC(=O)O)c(C)c1 | 700 M⁻¹ s⁻¹ | 49% |  |  |
| Cc1cc(C)c(C(=O)OCC(=O)[C@@H](C)NC(=O)[C@H](Cc2ccccc2)NC(=O)c2ccc(C(=O)NS(=O)(=O)c3ccccc3)cc2)c(C)c1 | 2500 M⁻¹ s⁻¹ |  | 62% | Control (Rattus norvegicus [2]): 68% |
| COc1ccc(C[C@H](NC(=O)OCc2ccccc2)C(=O)N[C@@H](CCCCN)C(=O)COC(=O)c2c(C)cc(C)cc2C)cc1.O=C(O)C(F)(F)F | 170000 M⁻¹ s⁻¹ | 30% |  |  |
| Cc1cc(C)c(C(=O)OCC(=O)CNC(=O)[C@H](Cc2ccccc2)NC(=O)OCc2ccccc2)c(C)c1 | 9900 M⁻¹ s⁻¹ |  | 29% |  |
| Cc1c(C)c(C(=O)OCC(=O)[C@H](C)NC(=O)[C@H](Cc2ccccc2)NC(=O)OCc2ccccc2)c(C)c(C)c1C(=O)O | 63000 M⁻¹ s⁻¹ | 79% |  | Control (Rattus norvegicus [4]): 53% |
| Cc1cc(C)c(C(=O)OCC(=O)[C@H](CCCCN)NC(=O)[C@H](Cc2ccccc2)NC(=O)OCc2ccccc2)c(C)c1.Cl | 230000 M⁻¹ s⁻¹ | 11% |  | half-life [5]: > 33 h; Control (Rattus norvegicus [4]): 4%; ED50 (Rattus norvegicus [6]): ~0.1 mg/kg; ED50 (Rattus norvegicus [7]): 2.4 mg/kg; ED50 (Rattus norvegicus [8]): 1 mg/kg; half-life [9]: 1.6 h; Inhibition % (Rattus norvegicus [10]): 96%; Inhibition % (Rattus norvegicus [11]): 94%; Inhibition % (Rattus norvegicus [12]): 98%; Inhibition % (Rattus norvegicus [13]): 96%; Inhibition % (Rattus norvegicus [14]): 72% |
| CC(C)C[C@H](NC(=O)[C@H]1O[C@@H]1C(=O)O)C(=O)NCCCCN=C(N)N [E-64] |  |  |  | Control (Rattus norvegicus [4]): 24% |
| CC(NC(=O)[C@H](Cc1ccccc1)NC(=O)OCc1ccccc1)C(=O)CF (some centres not stated) | 21000 M⁻¹ s⁻¹ | 7% |  |  |
| Cc1cc(C)c(C(=O)OCC(=O)[C@@H](C)NC(=O)[C@H](Cc2ccccc2)NC(=O)OCc2ccccc2)c(C)c1 | 14000 M⁻¹ s⁻¹ |  |  | Control (Rattus norvegicus [15]): 69%; Control (Rattus norvegicus [16]): 78% |
| Cc1cc(C)c(C(=O)OCC(=O)[C@@H](C)NC(=O)[C@H](Cc2ccccc2)NC(=O)CCC(=O)O)c(C)c1 | 1000 M⁻¹ s⁻¹ |  | 31% | Control (Rattus norvegicus [2]): 23% |
| COC(=O)CCC(=O)N[C@@H](Cc1ccccc1)C(=O)N[C@H](C)C(=O)COC(=O)c1c(C)cc(C)cc1C | 4000 M⁻¹ s⁻¹ |  | 50% | Control (Rattus norvegicus [2]): 38% |
